Env fusion inh – inhibitors of HIV Env-mediated cell fusion | HeLa-JRFL Env/CEM21 cell fusion, luciferase | inhibition, % at 12.3 µM | 360,000 compounds, 1.1% hits | AID 651610;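 active = mean replicate inhibition score of at least 50 and every replicate individually at or above 50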
DENV2 CPE – protects cells from dengue virus 2 cytopathic effect; DENV2-infected cells, cytopathic effect rescue, plate reader; CPE inhibition, % at 9.99 µM; 350,000 compounds, 1.7% hits; AID 651640; in the data active = CPE inhibition above about 20%, passing the limit was not always enough; tested in BHK-21 cells
PglD DTNB – PglD (C. jejuni) enzyme inhibition; purified PglD enzyme, DTNB colorimetric CoA detection; inhibition, % at 12.5 µM; 360,000 compounds, 0.098% hits; AID 602405; in the data active = inhibition above about 16%, passing the limit was not always enough
Ecoli rRNA inh – inhibitors of bacterial rRNA selective over humanized ribosomes; 350,000 compounds, 1.6% hits; AID 720706; E. coli WT GFP vs humanized-ribosome RFP mutants, fluorescence, 24 h; hits give low values; DMSO median 0, no signal -100; GFP signal change (wild-type ribosome), % (test concentration not listed);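 active = significant combined selectivity score with lowered wild-type GFP, culture density cut under 30%, mutant RFP and density less affected; inactive = any of these conditions unmet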
PGC1a acetyl inh – modulators of PGC1a acetylation; AID 651687; inhibition, % at 15.6 µM; 350,000 compounds, 0.17% hits; U2OS PGC1a acetylation, AlphaScreen anti-acetyl-lysine; with virally co-expressed GCN5 acetyltransferase;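 active = every replicate shows inhibition of at least 40%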
FN deposition inh – fibronectin deposition inhibition. AH1F fibroblasts, Alexa488-fibronectin deposition fluorescence, overnight. inhibition, % at 12.6 µM. 350,000 compounds, 0.086% hits;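 active = mean inhibition across replicates of 30% or more, regardless of how many single replicates reach that level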
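Material: AH1F fibroblast monolayer depositing Alexa488-labelled fibronectin into matrix | Input: 10000 AH1F cells/well | Medium: DMEM plus 2% serum, read in PBS | Reagent: Alexa488-fibronectin, 24 nM final in well | Compound dosing: One dose per compound, pinned | Schedule: 1 h adhesion, overnight exposure | Measured by: Fluorescence at 485 nm excitation, 525 nm emission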
Hits are given with their value; ! = a repeat was not active; [ ] = remark or other dose. Hits are enriched below; roughly 3.5% of the tested compounds scored in any of these assays.

What do the screens show for `OC(CSc1nc(-c2ccccc2)c(-c2ccccc2)o1)CC(O)c1ccccc1` (stereo not given)?
Env fusion inh: inactive; DENV2 CPE: 30.1; PglD DTNB: inactive; PGC1a acetyl inh: inactive

Results for Cc1noc(C)c1S(=O)(=O)N(C)C[C@@H]1Oc2ccc(NC(=O)NC3CCCCC3)cc2CC(=O)N([C@H](C)CO)C[C@@H]1C ?
Env fusion inh: 78[16.7 µM]; DENV2 CPE: inactive; PglD DTNB: inactive; Ecoli rRNA inh: inactive; PGC1a acetyl inh: inactive; FN deposition inh: inactive

What do the screens show for `COc1ccc(S(=O)(=O)Nc2cccc3c2O[C@H](CN(C)C(=O)Nc2ccccc2)[C@H](C)CN([C@@H](C)CO)C3=O)cc1`?
Env fusion inh: inactive; DENV2 CPE: inactive; PglD DTNB: inactive; Ecoli rRNA inh: inactive; PGC1a acetyl inh: inactive

How did CC(C)NC(=O)N(C)C[C@@H]1OCCCC[C@@H](C)Oc2ccc(NS(=O)(=O)c3ccc(Cl)cc3)cc2C(=O)N([C@H](C)CO)C[C@H]1C do in these assays?
Env fusion inh: inactive; DENV2 CPE: inactive; PglD DTNB: inactive; Ecoli rRNA inh: inactive; PGC1a acetyl inh: inactive; FN deposition inh: inactive

How did COC(=O)C1=C(C)N(Cc2ccccc2)C(=NCCc2ccccn2)N[C@H]1c1cccc(C(F)(F)F)c1 do in these assays?
Env fusion inh: 80.0; DENV2 CPE: inactive; PglD DTNB: inactive; Ecoli rRNA inh: inactive; PGC1a acetyl inh: inactive; FN deposition inh: inactive

How did CCCNC(=O)C[C@@H]1CC[C@H]2[C@H](COc3ccc(NC(=O)Cc4ccccc4)cc3C(=O)N2C)O1 do in these assays?
Env fusion inh: inactive; DENV2 CPE: inactive; PglD DTNB: inactive; Ecoli rRNA inh: inactive; PGC1a acetyl inh: inactive; FN deposition inh: inactive

What do the screens show for `C[C@@H]1CCCCO[C@@H](CN(C)S(=O)(=O)c2cccs2)[C@H](C)CN([C@@H](C)CO)C(=O)c2cc(NS(C)(=O)=O)ccc2O1`?
Env fusion inh: inactive; DENV2 CPE: inactive; PglD DTNB: inactive; Ecoli rRNA inh: inactive; PGC1a acetyl inh: inactive

What do the screens show for `COc1ccccc1NC(=O)N[C@H]1CC[C@H](CC(=O)N[C@@H](C)c2ccccc2)O[C@H]1CO`?
Env fusion inh: inactive; DENV2 CPE: inactive; PglD DTNB: inactive; Ecoli rRNA inh: inactive; PGC1a acetyl inh: inactive; FN deposition inh: inactive

Results for C[C@H]1CN([C@@H](C)CO)C(=O)c2ccccc2-c2ccccc2CO[C@@H]1CN(C)Cc1cccc(C(F)(F)F)c1 ?
DENV2 CPE: inactive; Ecoli rRNA inh: inactive; PGC1a acetyl inh: inactive; FN deposition inh: inactive

How did CCOC(=O)Cc1csc(NC(=O)Cc2ccc(Cl)cc2)n1 do in these assays?
Env fusion inh: inactive; DENV2 CPE: inactive; Ecoli rRNA inh: -22.0; FN deposition inh: inactive

What do the screens show for `O=C(CN1C(=O)C2C3CC(C(Br)C3Br)C2C1=O)OCC(=O)c1cccc([N+](=O)[O-])c1` (stereo not given)?
Env fusion inh: inactive; DENV2 CPE: inactive; PglD DTNB: inactive; Ecoli rRNA inh: inactive; PGC1a acetyl inh: 76; FN deposition inh: inactive

How did COC(=O)[C@@H]1[C@@H](CO)[C@@H]2Cn3c(ccc(-c4cccnc4)c3=O)[C@@H]2N1Cc1cccc(F)c1 do in these assays?
Env fusion inh: inconclusive; DENV2 CPE: inactive; PglD DTNB: inactive; Ecoli rRNA inh: inactive

What do the screens show for `CCOC(=O)[C@H]1[C@H]2COc3ccc(Br)cc3[C@H]2N2C(=O)CNC(=O)[C@@]12C`?
Env fusion inh: inactive; DENV2 CPE: 62.3; PglD DTNB: inactive; Ecoli rRNA inh: inactive; FN deposition inh: inactive

Results for CC(C)c1cn(CC[C@@H]2CC[C@@H](NS(=O)(=O)c3ccc(F)cc3)[C@@H](CO)O2)nn1 ?
Env fusion inh: inactive; PglD DTNB: inactive; Ecoli rRNA inh: inactive; PGC1a acetyl inh: inactive; FN deposition inh: inactive

What do the screens show for `C[C@@H]1CN([C@@H](C)CO)C(=O)c2cc(NS(=O)(=O)c3cccs3)ccc2O[C@@H](C)CCCCO[C@H]1CN(C)Cc1ccc2c(c1)OCO2`?
Env fusion inh: inactive; DENV2 CPE: 37; PglD DTNB: inactive; Ecoli rRNA inh: inactive; PGC1a acetyl inh: inactive

How did CCCCOCCCNC(=O)C[C@@H]1C[C@@]2(C(=O)OCC)CCC=C2N(Cc2ccc3c(c2)OCO3)C1=O do in these assays?
Env fusion inh: inactive; DENV2 CPE: inactive; Ecoli rRNA inh: inactive; FN deposition inh: inactive

What do the screens show for `OCCN(Cc1ccccc1)Cc1ccccc1O`?
Env fusion inh: inactive; DENV2 CPE: inactive; Ecoli rRNA inh: inactive; PGC1a acetyl inh: inactive; FN deposition inh: inactive

Results for O=C(N[C@H]1CC[C@H](CCNS(=O)(=O)c2ccc(Cl)cc2)O[C@@H]1CO)c1cnccn1 ?
Env fusion inh: inactive; DENV2 CPE: 49; PglD DTNB: inactive; Ecoli rRNA inh: inactive; PGC1a acetyl inh: inactive

Results for CNC[C@@H]1OCc2ccccc2-c2ccccc2C(=O)N([C@@H](C)CO)C[C@@H]1C ?
Env fusion inh: inactive; DENV2 CPE: 33.1!; PglD DTNB: inactive; Ecoli rRNA inh: inactive; PGC1a acetyl inh: inactive; FN deposition inh: inactive

Screening data: PubChem, Broad Institute
